Measured values of several laboratories.
Each line is one published result; the experiments were not run side by side.
Target: Testis-specific serine/threonine-protein kinase 1 (TSSK1B, Homo sapiens, UniProt Q9BXA7)
Sequence (Q9BXA7 1-367, as in one of the studies): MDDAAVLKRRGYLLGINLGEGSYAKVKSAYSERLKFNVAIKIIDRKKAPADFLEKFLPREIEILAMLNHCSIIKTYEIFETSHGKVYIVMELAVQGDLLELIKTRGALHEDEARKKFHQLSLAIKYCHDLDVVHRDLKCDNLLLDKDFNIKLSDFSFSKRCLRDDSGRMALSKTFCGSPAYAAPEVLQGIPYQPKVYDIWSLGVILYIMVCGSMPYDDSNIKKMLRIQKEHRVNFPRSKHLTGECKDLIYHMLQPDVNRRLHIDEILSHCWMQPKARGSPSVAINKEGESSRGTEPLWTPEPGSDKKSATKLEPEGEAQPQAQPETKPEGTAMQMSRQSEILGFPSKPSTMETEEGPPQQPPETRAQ

| SMILES | read-out | technique | concentration | remaining binding [%] |
| --- | --- | --- | --- | --- |
| C[C@@H]1CN(c2ccc3ncc(-c4ccc5[nH]nc(C6CC6)c5c4)n3n2)C[C@H](C)O1 | binding | competition with immobilised ligand | 0.5 µM | 100 |
| CSc1cccnc1N1CCN(Cc2nc3ccccc3[nH]2)CC1 | cell-free assay | competition with immobilised ligand | 1 µM | 100 |
| N[C@@H]1CCN(c2nccc(-c3cnn4ncccc34)n2)C1 | binding |  | 1 µM | 97 |
| CCC(=N\O)/C(C)=C/c1ccc(F)cc1 | cell-free assay | competition with immobilised ligand | 1 µM | 82 |
| c1cncc(-c2cccc(Nc3nccc(NC4CCCCC4)n3)c2)c1 | binding | competition with immobilised ligand | 10 µM | 60 |
| FC(F)(F)Oc1cccc(-c2cnc3ccc(-c4ccncc4)nn23)c1 | binding | competition with immobilised ligand | 5 µM | 83 |
| C=CC(=O)N1CCC(C(=O)NCC(=O)N2CCN(c3nc(-c4cnc(N)nc4C(F)F)nc(N4CCOCC4)n3)CC2)CC1 | binding | competition with immobilised ligand | 1 µM | 95 |
| CN(C)c1nccc(-c2cnc3ncccn23)n1 | binding |  | 1 µM | 100 |
| O=C(c1ccc(Nc2ncc(Cl)c(-c3cc4ccccc4s3)n2)cc1)N1CCC(N2CCCC2)CC1 | binding | competition with immobilised ligand | 1 µM | 85 |
| CN(c1nccc(-c2cnn3ncccc23)n1)C1CC1 | binding |  | 1 µM | 100 |
| O=C(NCCCN1CCOCC1)c1ccc(Nc2nccc(-c3cc4ccccc4s3)n2)cc1 | binding | competition with immobilised ligand | 1 µM | 93 |
| CN(C)c1ncc(F)c(-c2cnn3ncccc23)n1 | binding |  | 1 µM | 100 |
| CC(C)(C)c1ccc(-c2nc(CBr)nn2-c2cccc(O)c2)cc1 | cell-free assay | competition with immobilised ligand | 10 µM | 81 |
| O=C(NS(=O)(=O)c1ccc(NCC2CCOCC2)c([N+](=O)[O-])c1)c1ccc(N2CCN(Cc3ccc(C(F)(F)F)cc3-c3ccc(Cl)cc3)CC2)cc1Oc1cnc2[nH]ccc2c1 | cell-free assay | competition with immobilised ligand | 1 µM | 100 |
| C[C@@H]1CCN(c2nccc(-c3cnn4ncccc34)n2)C1 | binding |  | 1 µM | 100 |
| COc1cc(-c2cn(C3CCc4ccccc4N(CC(F)(F)F)C3=O)nn2)ccc1-n1ccc(C)n1 (stereo not shown) | cell-free assay | competition with immobilised ligand | 1 µM | 83 |
| CNC(=O)[C@@H]1CC[C@@H](n2c(-c3ccc4cnccc4c3)nc3ccc(C(=O)NCc4cccc(C(N)=O)c4)cc32)C1 | binding | competition with immobilised ligand | 1 µM | 93 |
| O=C(c1ccc(Nc2ncc(Cl)c(-c3ccc(Cl)s3)n2)cc1)N1CCC(N2CCCC2)CC1 | binding | competition with immobilised ligand | 1 µM | 49 |
| COc1ccc2cc(OCC3(C(=O)O)CN(C(=O)c4ccc(F)cc4)C3)ccc2c1 | cell-free assay | competition with immobilised ligand | 1 µM | 100 |
| COc1ccnn2ncc(-c3ccnc(N(C)C)n3)c12 | binding |  | 1 µM | 100 |
| COc1cnc(Nc2cccc(S(N)(=O)=O)c2)nc1N1CCN(c2ccccc2)CC1 | binding | competition with immobilised ligand | 1 µM | 100 |
| COc1ccc2c(c1)O[C@H](c1ccc(OC)c(OC)c1)C[C@@H]2NC(=O)C1(c2ccc3c(c2)OC(F)(F)O3)CC1 | cell-free assay | competition with immobilised ligand | 1 µM | 100 |
| O=C(NCC1CCOCC1)c1n[nH]cc1NC(=O)c1c(F)cccc1F | binding | competition with immobilised ligand | 1 µM | 97 |
| O=C(O)[C@@H]1[C@@H](Cn2nnc3ccccc3c2=O)CC[C@H]1C(=O)c1ccc(OCCC2CCOCC2)cc1 | cell-free assay | competition with immobilised ligand | 1 µM | 100 |
| CN(CCCC(F)(F)F)c1nccc(-c2cnn3ncccc23)n1 | binding |  | 1 µM | 92 |
